# Reference: PMC3901358 (Journal of immunology (Baltimore, Md. : 1950), 2010)
# Experiments:
# [1] = tested on: CD4^+ T cells from PBLs of melanoma patients; assay: In vitro sensitization of PBLs with peptide and intracellular cytokine staining; assay type: cell-based, human; details: for patients with peptide-specific spontaneous CD4^+ T cells: 16 patients with stage IV LAGE-1^+/NY-ESO-1^+ melanoma, ICS after 10–12 d IVS; for Th1/Th2 Spontaneous Response Test by ICS, response type / Number of IFN-γ–producing CD4^+ T cells / number of IL-5–producing CD4^+ T cells: PBLs, 10–12 d IVS with the peptide, ICS; for Number of IFN-γ–producing CD4^+ T cells / number of IL-5–producing CD4^+ T cells: background subtracted
# [2] = tested on: LAGE-1–specific CD4^+ T cell clones; assay: IFN-γ ELISPOT, CD4+ T cell clones with peptide-pulsed L.DR cells; assay type: cell-based, human; details: 48-h IFN-γ ELISPOT
# [3] = tested on: Serum NY-ESO-1– and LAGE-1b–specific Abs; assay: ELISA of patient sera on plates coated with peptide or protein; assay type: binding, human; details: among the 16 patients with NY-ESO-1^+/LAGE-1^+ tumors
# In short: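 Plates coated overnight at 4°C with recombinant NY-ESO-1 protein or 18-aa overlapping LAGE-1b peptides (P132–P210), 1 µg/ml in 15 mM Na₂CO₃/30 mM NaHCO₃ pH 9.6 with 0.02% NaN₃. Blocked overnight at 4°C with PBS/2% BSA. Patient sera (NY-ESO-1⁺/LAGE-1⁺ or negative tumors) in PBS/2% BSA, 4-fold dilution series, 2 h RT. Goat anti-human IgG-AP 1 h RT. Phosphatase substrate 25 min RT, read immediately.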
# [4] = irrelevant control peptide (1 µg/ml), all healthy donors and patients, 6 h ICS
substance,measurement,setting,value
"LAGE-1_97–114: 18-aa overlapping synthetic peptide, LAGE-1 positions 97–114; immunodominant epitope (SSPMEAELVRRILSRDAA; UniProt O75638 97-114, looked up, fragment)",patients with peptide-specific spontaneous CD4^+ T cells,[1],7 out of 16
same,"Th1/Th2 Spontaneous Response Test by ICS, response type",[1]; patient MP2,"Th2 (0, 100)"
same,Number of IFN-γ–producing CD4^+ T cells,[1]; patient MP2,0 per 10^5 CD4^+ T cells
same,number of IL-5–producing CD4^+ T cells,[1]; patient MP2,100 per 10^5 CD4^+ T cells
same,"Th1/Th2 Spontaneous Response Test by ICS, response type",[1]; patient MP4,"Th1 (101, 18)"
same,Number of IFN-γ–producing CD4^+ T cells,[1]; patient MP4,101 per 10^5 CD4^+ T cells
same,number of IL-5–producing CD4^+ T cells,[1]; patient MP4,18 per 10^5 CD4^+ T cells
same,"Th1/Th2 Spontaneous Response Test by ICS, response type",[1]; patient MP6,"Th1 (110, 20)"
same,Number of IFN-γ–producing CD4^+ T cells,[1]; patient MP6,110 per 10^5 CD4^+ T cells
same,number of IL-5–producing CD4^+ T cells,[1]; patient MP6,20 per 10^5 CD4^+ T cells
same,"Th1/Th2 Spontaneous Response Test by ICS, response type",[1]; patient MP7,"Th2 (0, 435)"
same,Number of IFN-γ–producing CD4^+ T cells,[1]; patient MP7,0 per 10^5 CD4^+ T cells
same,number of IL-5–producing CD4^+ T cells,[1]; patient MP7,435 per 10^5 CD4^+ T cells
same,"Th1/Th2 Spontaneous Response Test by ICS, response type",[1]; patient MP9,"Th1/Th2 (83, 193)"
same,Number of IFN-γ–producing CD4^+ T cells,[1]; patient MP9,83 per 10^5 CD4^+ T cells
same,number of IL-5–producing CD4^+ T cells,[1]; patient MP9,193 per 10^5 CD4^+ T cells
same,"Th1/Th2 Spontaneous Response Test by ICS, response type",[1]; patient MP15,"Th1/Th2 (60, 530)"
same,Number of IFN-γ–producing CD4^+ T cells,[1]; patient MP15,60 per 10^5 CD4^+ T cells
same,number of IL-5–producing CD4^+ T cells,[1]; patient MP15,530 per 10^5 CD4^+ T cells
same,"Th1/Th2 Spontaneous Response Test by ICS, response type",[1]; patient MP16,"Th1 (170, 0)"
same,Number of IFN-γ–producing CD4^+ T cells,[1]; patient MP16,170 per 10^5 CD4^+ T cells
same,number of IL-5–producing CD4^+ T cells,[1]; patient MP16,0 per 10^5 CD4^+ T cells
"LAGE-1_104–121: 18-aa overlapping synthetic peptide, LAGE-1 positions 104–121; immunodominant epitope (LVRRILSRDAAPLPRPGA; UniProt O75638 104-121, looked up, fragment)",patients with peptide-specific spontaneous CD4^+ T cells,[1],10 out of 16
same,"Th1/Th2 Spontaneous Response Test by ICS, response type",[1]; patient MP1,"Th1/Th2 (213, 79)"
same,Number of IFN-γ–producing CD4^+ T cells,[1]; patient MP1,213 per 10^5 CD4^+ T cells
same,number of IL-5–producing CD4^+ T cells,[1]; patient MP1,79 per 10^5 CD4^+ T cells
same,"Th1/Th2 Spontaneous Response Test by ICS, response type",[1]; patient MP2,"Th2 (0, 110)"
same,Number of IFN-γ–producing CD4^+ T cells,[1]; patient MP2,0 per 10^5 CD4^+ T cells
same,number of IL-5–producing CD4^+ T cells,[1]; patient MP2,110 per 10^5 CD4^+ T cells
same,"Th1/Th2 Spontaneous Response Test by ICS, response type",[1]; patient MP3,"Th1 (130, 0)"
same,Number of IFN-γ–producing CD4^+ T cells,[1]; patient MP3,130 per 10^5 CD4^+ T cells
same,number of IL-5–producing CD4^+ T cells,[1]; patient MP3,0 per 10^5 CD4^+ T cells
same,"Th1/Th2 Spontaneous Response Test by ICS, response type",[1]; patient MP5,"Th1/Th2 (505, 80)"
same,Number of IFN-γ–producing CD4^+ T cells,[1]; patient MP5,505 per 10^5 CD4^+ T cells
same,number of IL-5–producing CD4^+ T cells,[1]; patient MP5,80 per 10^5 CD4^+ T cells
same,"Th1/Th2 Spontaneous Response Test by ICS, response type",[1]; patient MP6,"Th1/Th2 (351, 185)"
same,Number of IFN-γ–producing CD4^+ T cells,[1]; patient MP6,351 per 10^5 CD4^+ T cells
same,number of IL-5–producing CD4^+ T cells,[1]; patient MP6,185 per 10^5 CD4^+ T cells
same,"Th1/Th2 Spontaneous Response Test by ICS, response type",[1]; patient MP7,"Th2 (0, 543)"
same,Number of IFN-γ–producing CD4^+ T cells,[1]; patient MP7,0 per 10^5 CD4^+ T cells
same,number of IL-5–producing CD4^+ T cells,[1]; patient MP7,543 per 10^5 CD4^+ T cells
same,"Th1/Th2 Spontaneous Response Test by ICS, response type",[1]; patient MP8,"Th1/Th2 (341, 221)"
same,Number of IFN-γ–producing CD4^+ T cells,[1]; patient MP8,341 per 10^5 CD4^+ T cells
same,number of IL-5–producing CD4^+ T cells,[1]; patient MP8,221 per 10^5 CD4^+ T cells
same,"Th1/Th2 Spontaneous Response Test by ICS, response type",[1]; patient MP9,"Th1/Th2 (205, 65)"
same,Number of IFN-γ–producing CD4^+ T cells,[1]; patient MP9,205 per 10^5 CD4^+ T cells
same,number of IL-5–producing CD4^+ T cells,[1]; patient MP9,65 per 10^5 CD4^+ T cells
same,"Th1/Th2 Spontaneous Response Test by ICS, response type",[1]; patient MP12,"Th1 (270, 0)"
same,Number of IFN-γ–producing CD4^+ T cells,[1]; patient MP12,270 per 10^5 CD4^+ T cells
same,number of IL-5–producing CD4^+ T cells,[1]; patient MP12,0 per 10^5 CD4^+ T cells
same,"Th1/Th2 Spontaneous Response Test by ICS, response type",[1]; patient MP14,"Th1 (400, 0)"
same,Number of IFN-γ–producing CD4^+ T cells,[1]; patient MP14,400 per 10^5 CD4^+ T cells
same,number of IL-5–producing CD4^+ T cells,[1]; patient MP14,0 per 10^5 CD4^+ T cells
"LAGE-1b118–135: 18-aa overlapping synthetic peptide, LAGE-1b positions 118–135; immunodominant epitope (RPGAVLKDFTVSGNLLFM; LAGE-1b; UniProt O75638 118-135, looked up, fragment)",patients with peptide-specific spontaneous CD4^+ T cells,[1],9 out of 16
"NY-ESO-1_104–121: NY-ESO-1 peptide overlapping the LAGE-1_104–121 sequence, control (LARRSLAQDAPPLPVPGV; UniProt P78358 104-121, looked up, fragment)",recognition of peptide by LAGE-1_104–121–specific CD4^+ T cell clone 116/12,[2],did not recognize
HIVpol711–725: irrelevant HIV-derived control peptide in ICS [reference compound],mean value of IFN-γ–producing CD4^+ T cells,[1]; [4],25 per 10^5 CD4^+ T cells
same,mean value of IL-5–producing CD4^+ T cells,[1]; [4],22 per 10^5 CD4^+ T cells
"LAGE-1b188–210: overlapping synthetic peptide, LAGE-1b positions 188–210 (PEGAQGDGCRGVAFNVMFSAPHI; LAGE-1b; UniProt O75638 188-210, looked up, fragment)",number of patients with high titers of LAGE-1b Abs recognizing the peptide,[3],4
"LAGE-1b167–184: 18-aa overlapping synthetic peptide, LAGE-1b positions 167–184 (DLRTPKHKVSEQRPGTPG; LAGE-1b; UniProt O75638 167-184, looked up, fragment)",number of patients with high titers of LAGE-1b Abs recognizing the peptide,[3],4
